The values that follow come from ChEMBL document CHEMBL4017514, “Discovery of Novel Macrocyclic Hedgehog Pathway Inhibitors Acting by Suppressing the Gli-Mediated Transcription” (J Med Chem, 2017).

What is called IC50 is the point on the concentration scale where inhibition reaches its midpoint. A higher IC50 goes with a need for much substance. The inhibition is the drop in the measured response relative to a control, in per cent.

Holding throughout (format): cell-based
The nature of assay [1]: Inhibition of hedgehog signaling pathway in mouse Light2 cells in Shh conditioned medium by Gli-luciferase reporter gene assay. In a few lines:
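Light II cells (NIH-3T3 stably transfected with Gli-responsive firefly luciferase and Renilla expression vector) stimulated with ShhN conditioned medium. This medium was collected from ShhN-transfected HEK293 cells kept in 0.1% FBS. Firefly luciferase normalized to Renilla. IC50 given as mean ± SD (nM) from three separate experiments.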

The species named for assay [2] is Mus musculus. Briefly: Inhibition of hedgehog signaling pathway in mouse Light2 cells in Shh conditioned medium at 1 uM by Gli-luciferase reporter gene assay relative to control. Background: In a reporter assay the amount or activity of a reporter protein is the signal.
The species entered for assay [3] is Homo sapiens. Description: Inhibition of TNFalpha-induced NFkappaB activation in HEK293 cells at 20 uM after 24 hrs by dual luciferase reporter gene assay. Conditions: 1 uM, in the assay text read “1 uM” for “20 uM”. In a few lines:
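HEK293 cells carrying NF-κB firefly reporter plus Renilla, stimulated with TNF-α and treated for 24 h. Cells lysed for dual luciferase assay, firefly signal normalized to Renilla. Data given as mean ± SD.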

For assay [4], the species on record is Mus musculus. Description: Inhibition of hedgehog signaling pathway in mouse NIH/3T3 cells harboring sufu shRNA assessed as downregulation of Gli1 mRNA expression at 1 uM by RT-qPCR analysis. The method, boiled down:
(§1)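 Sufu expression in NIH-3T3 cells was reduced by lentivirus carrying Sufu shRNA. Knockdown was checked by immunoblot of Sufu, with GAPDH as loading control, in lysates made in Tris pH 7.4/NaCl/NP-40 buffer with protease and phosphatase inhibitors. Gli1 and ptch1 mRNA were then measured in the knockdown cells by RT-qPCR.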

The species named for assay [5] is Mus musculus. Description: Inhibition of hedgehog signaling pathway in mouse NIH/3T3 cells harboring sufu shRNA assessed as downregulation of ptch1 mRNA expression at 1 uM by RT-qPCR analysis. The method, boiled down: as §1
For orientation: In qPCR the cycle at which signal appears reflects the starting amount.

Assay [6] is filed under the species Homo sapiens. Description: Inhibition of PGE2-stimulated TCF/LEF activity in human LS174T cells at 20 uM measured after 6 hrs by dual luciferase reporter gene assay. In a few lines:
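LS174T cells carrying TCF/LEF reporter, stimulated with PGE2 and treated for 6 h. Dual luciferase read-out, firefly normalized to Renilla. Data given as mean ± SD.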

The structures appear in SMILES notation. Activity calls are given as the source filed them. The rule behind the calls is not given here.

Compound `O=C(Nc1cccc2c1OCC1CN(S(=O)(=O)c3ccc(Cl)s3)CCN1C2=O)C1CC1` (stereo not given) came in with an IC50 in assay [1] (Mus musculus) of 0.482 µM. The inhibition in the assay listed under Mus musculus [2] amounted to 80%. As for `O=C(Nc1cccc2c1OCC1CN(S(=O)(=O)c3ccc(Cl)cc3)CCN1C2=O)C1CC1` (stereo not given), in assay [1] (Mus musculus), the IC50 was greater than 1 µM. In addition, the inhibition in the assay listed under Mus musculus [2] came to 35%.

`Cn1ccc(S(=O)(=O)N2CCN3C(=O)c4cccc(NC(=O)C5CC5)c4OCC3C2)n1` (stereo not given) showed an IC50 in assay [1] (Mus musculus) greater than 1 µM. The inhibition in the assay filed under Mus musculus [2] worked out at 58%. For `COc1ccc(CN2C[C@H]3CN(S(=O)(=O)c4ccc(Cl)cc4)CC[C@H]3Oc3c(NC(=O)C4CC4)cccc3C2=O)cc1` the same measures were 0.2 µM and 92%.

For `C[C@H](CO)N1CC2CCN(S(=O)(=O)c3ccc(Cl)cc3)CC2Oc2c(NC(=O)C3CC3)cccc2C1=O` (stereo not given in full) [listing 1 of 2 here], the IC50 in assay [1] (Mus musculus) was greater than 1 µM. The compound `COc1ccc(CN2C[C@@H]3CN(S(=O)(=O)c4ccc(Cl)cc4)CC[C@@H]3Oc3c(NC(=O)C4CC4)cccc3C2=O)cc1` [listing 1 of 2 here] yielded an IC50 in assay [1] of 0.012 µM. For the compound `COc1ccc(CN2C[C@@H]3CN(S(=O)(=O)c4ccc(Cl)cc4)CC[C@@H]3Oc3c(NC(=O)C4CC4)cccc3C2=O)cc1` [listing 2 of 2 here], the inhibition in the assay listed under Mus musculus [2] worked out at 117%. On the same count and under the same terms, the figure for `C[C@H](CO)N1CC2CCN(S(=O)(=O)c3ccc(Cl)cc3)CC2Oc2c(NC(=O)C3CC3)cccc2C1=O` (stereo not given in full) [listing 2 of 2 here] is 34%. Turning to `Cc1ccc(S(=O)(=O)/C=C/C#N)cc1`, in the assay listed under Homo sapiens [3], the inhibition entry is “Active”. Turning to `Cc1sc2c(c1C)C(c1ccc(Cl)cc1)=N[C@@H](CC(=O)OC(C)(C)C)c1nnc(C)n1-2`, the inhibition entry in the assay listed under Mus musculus [4] and in the assay filed under Mus musculus [5] was “Active” throughout. Turning to `O=S(=O)(NCCNC/C=C/c1ccc(Br)cc1)c1cccc2cnccc12`, the inhibition result in the assay filed under Homo sapiens [6] was “Active”.

Turning to `COc1ccc(CN2C[C@@H]3CN(S(=O)(=O)c4ccn(C)n4)CC[C@@H]3Oc3c(NC(=O)C4CC4)cccc3C2=O)cc1` (racemic), it took 0.145 µM to reach half-maximal inhibition in assay [1] (Mus musculus) (IC50). The inhibition in the assay filed under Mus musculus [2] was found to be 87%. For `O=C(Nc1cccc2c1O[C@H]1CN(S(=O)(=O)c3ccc(Cl)cc3)CC[C@H]1CN(CCO)C2=O)C1CC1` (racemic) the same measures were greater than 1 µM and 25%.

Regarding `COc1ccc(CN2C[C@@H]3CCN(S(C)(=O)=O)C[C@@H]3Oc3c(NC(=O)C4CC4)cccc3C2=O)cc1` (racemic), in assay [1] (Mus musculus), the concentration for half-maximal inhibition (IC50) was greater than 1 µM. Also, the inhibition in the assay filed under Mus musculus [2] is 45%. With `COc1ccc(CN2C[C@@H]3CCN(S(=O)(=O)c4ccc(NC(C)=O)cc4)C[C@@H]3Oc3c(NC(=O)C4CC4)cccc3C2=O)cc1` (racemic), in assay [1] (Mus musculus), the IC50 turned out to be 0.042 µM. For the same compound, the inhibition in the assay filed under Mus musculus [2] turned out to be 105%. For `O=C(Nc1cccc2c1O[C@H]1CN(S(=O)(=O)c3ccc(Cl)cc3)CC[C@H]1CN(Cc1cccnc1)C2=O)C1CC1` (racemic) the same measures were greater than 1 µM and 28%.

With `COc1ccc(CN2CC3CN(S(=O)(=O)c4ccc(Cl)cc4Cl)CCC3Oc3c(NC(=O)C4CC4)cccc3C2=O)cc1` (racemic), in assay [1] (Mus musculus), half-maximal inhibition (IC50) required 0.033 µM. The inhibition in the assay filed under Mus musculus [2] is 107%.

As to `COc1ccc(CN2C[C@@H]3CCN(S(=O)(=O)C4CCCCC4)C[C@@H]3Oc3c(NC(=O)C4CC4)cccc3C2=O)cc1` (racemic), the IC50 in assay [1] (Mus musculus) was greater than 1 µM. In the assay filed under Mus musculus [2], the inhibition stood at 42%. The matching figures for `O=C(Nc1cccc2c1O[C@H]1CN(S(=O)(=O)c3ccc(Cl)cc3)CC[C@H]1CN(CCO)C2=O)C1CCCCC1` (racemic): greater than 1 µM and 32%. The matching figures for `COc1ccc(CN2C[C@@H]3CCN(S(=O)(=O)c4ccc(Cl)cc4)C[C@@H]3Oc3c(NC(=O)C4CC4)cccc3C2=O)cc1` (racemic): 0.304 µM and 97%. For `CN1CCC(N2C[C@@H]3CCN(S(=O)(=O)c4ccc(Cl)cc4)C[C@@H]3Oc3c(NC(=O)C4CC4)cccc3C2=O)CC1` (racemic) the same measures were 0.344 µM and 61%. Turning to `COc1ccc(CN2C[C@@H]3CCN(S(=O)(=O)c4ccc(Cl)s4)C[C@@H]3Oc3c(NC(=O)C4CC4)cccc3C2=O)cc1` (racemic), inhibition in assay [1] (Mus musculus) was half-maximal at 0.167 µM (IC50). Further, in the assay listed under Mus musculus [2], the inhibition was 113%. `COc1ccc(CN2C[C@@H]3CCN(S(=O)(=O)c4ccc(Cl)cc4)C[C@@H]3Oc3ccc(NC(=O)C4CC4)cc3CC2=O)cc1` (racemic) showed an IC50 in assay [1] (Mus musculus) of 0.502 µM. Besides, the inhibition in the assay filed under Mus musculus [2] came to 60%. For `COc1ccc(CN2C[C@@H]3CCN(C(=O)Nc4ccc(C(F)(F)F)cc4)C[C@@H]3Oc3c(NC(=O)C4CC4)cccc3C2=O)cc1` (racemic) the same measures were 0.292 µM and 100%. The matching figures for `COc1ccc(CN2C[C@@H]3CN(S(=O)(=O)c4ccc(Cl)cc4)CC[C@@H]3Oc3ccc(NC(=O)C4CC4)cc3CC2=O)cc1` (racemic): greater than 1 µM and 36%. For `COc1ccc(CN2C[C@@H]3CCN(S(=O)(=O)N4CCN(C)CC4)C[C@@H]3Oc3c(NC(=O)C4CC4)cccc3C2=O)cc1` (racemic) the same measures were greater than 1 µM and 45%.

In the case of `COc1ccc(CN2C[C@@H]3CN(S(=O)(=O)c4ccc(Cl)s4)CC[C@@H]3Oc3c(NC(=O)C4CC4)cccc3C2=O)cc1` (racemic), the IC50 in assay [1] (Mus musculus) amounted to 0.046 µM. In addition, in the assay filed under Mus musculus [2], the inhibition amounted to 108%.

Consider `COc1ccc(CN2CC3CN(C(=O)Nc4ccc(C(F)(F)F)cc4)CCC3Oc3c(NC(=O)C4CC4)cccc3C2=O)cc1` (racemic), for which the IC50 in assay [1] (Mus musculus) was greater than 1 µM. The inhibition in the assay filed under Mus musculus [2] was determined as 68%. In assay [1] (Mus musculus), `COc1ccc(CN2CC3CN(S(=O)(=O)c4ccc(NC(C)=O)cc4)CCC3Oc3c(NC(=O)C4CC4)cccc3C2=O)cc1` (racemic) displayed an IC50 of 0.773 µM. Also, the inhibition in the assay filed under Mus musculus [2] came out at 82%. For `COc1ccc(CN2C[C@@H]3CCN(S(=O)(=O)c4ccn(C)n4)C[C@@H]3Oc3ccc(NC(=O)C4CC4)cc3CC2=O)cc1` (racemic) the same measures were greater than 1 µM and 16%. As for `COc1ccc(CN2C[C@@H]3CCN(S(=O)(=O)c4ccc(OC)c(OC)c4)C[C@@H]3Oc3c(NC(=O)C4CC4)cccc3C2=O)cc1` (racemic), in assay [1] (Mus musculus), the IC50 is greater than 1 µM. Moreover, the inhibition in the assay filed under Mus musculus [2] was 54%.

For the compound `COc1ccc(CN2C[C@@H]3CCN(C(=O)c4ccc(Cl)cc4)C[C@@H]3Oc3c(NC(=O)C4CC4)cccc3C2=O)cc1` (racemic), the IC50 in assay [1] (Mus musculus) was greater than 1 µM. Moreover, the inhibition in the assay filed under Mus musculus [2] turned out to be 22%. In assay [1] (Mus musculus), `COc1ccc(CN2C[C@@H]3CN(S(=O)(=O)c4ccn(C)n4)CC[C@@H]3Oc3ccc(NC(=O)C4CC4)cc3CC2=O)cc1` (racemic) returned an IC50 greater than 1 µM. Regarding `COc1ccc(CN2C[C@@H]3CCN(S(=O)(=O)c4ccn(C)n4)C[C@@H]3Oc3c(NC(=O)C4CC4)cccc3C2=O)cc1` (racemic), 0.094 µM corresponded to half-maximal inhibition in assay [1] (Mus musculus) (IC50). In the assay filed under Mus musculus [2], the inhibition stood at 74%. On to `COc1ccc(CN2C[C@@H]3CN(S(=O)(=O)c4ccc(Cl)s4)CC[C@@H]3Oc3ccc(NC(=O)C4CC4)cc3CC2=O)cc1` (racemic), for which, in assay [1] (Mus musculus), the IC50 was determined as 1.62 µM. Moreover, the inhibition in the assay listed under Mus musculus [2] is 65%. The matching figures for `COc1ccc(CN2C[C@@H]3CCN(S(=O)(=O)c4ccc(Cl)cc4Cl)C[C@@H]3Oc3c(NC(=O)C4CC4)cccc3C2=O)cc1` (racemic): 0.766 µM and 102%. Compound `COc1ccc(CN2C[C@@H]3CCN(C(=O)Nc4ccc(F)cc4F)C[C@@H]3Oc3c(NC(=O)C4CC4)cccc3C2=O)cc1` (racemic) had an IC50 in assay [1] (Mus musculus) of 0.026 µM. In addition, the inhibition in the assay listed under Mus musculus [2] is 100%. For `COc1ccc(CN2CC3CN(C(=O)Nc4ccc(F)cc4F)CCC3Oc3c(NC(=O)C4CC4)cccc3C2=O)cc1` (racemic) the same measures were 0.54 µM and 87%. On to `C[C@H](CO)N1CC2CCN(S(=O)(=O)c3ccc(Cl)cc3)CC2Oc2c(NC(=O)C3CC3)cccc2C1=O` (single isomer, unassigned; (+)), for which, in the assay filed under Mus musculus [2], the inhibition is 40%.
